# Source: ChEMBL document CHEMBL1127542, “Inhibitors of acyl-CoA:cholesterol O-acyl transferase (ACAT) as hypocholesterolemic agents. 8. Incorporation of amide or amine functionalities into a series of disubstituted ureas and carbamates. Effects on ACAT inhibition in vitro and efficacy in vivo” (J Med Chem, 1994)
# pIC50: −log10 of the molar value. The source made the active and inactive calls. No cut-off for these calls is given here.
# Assays:
# Rattus norvegicus [1] = assay: Percent change in total cholesterol in cholic acid (0.5%)-cholesterol (1.5%)-peanut oil (5.5%)-fed rats (50 mg/kg was administered as the standard dose); No change; type: functional, organism-based
# How it was run: (§1)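 Acute screen: rats given a single gavage dose, 50 mg/kg standard unless noted, suspended in carboxymethylcellulose plus Tween-20 in water, then a single high-fat, high-cholesterol meal (0.5% cholic acid, 1.5% cholesterol, 5.5% peanut oil). Overnight rise in plasma total cholesterol measured as % change versus control. Stomachs checked for food. ANOVA with Fisher's multiple range test, p<0.05.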
# [2] = molecular target: Sterol O-acyltransferase 1 (Oryctolagus cuniculus); assay: In vitro inhibition of rabbit intestinal acyl coenzyme A:cholesterol acyltransferase using [1-14C]oleolyl-CoA
# Rattus norvegicus [3] = species: Rattus norvegicus; assay: Percent change in total cholesterol in cholic acid (0.5%)-cholesterol (1.5%)-peanut oil (5.5%)-fed rats; type: functional; how it was run: as §1
# Rattus norvegicus [4] = assay: The compound at a dose of 50 mg/kg is evaluated for percent change in High Density Lipoprotein (HDl) level in chronic cholesterol fed rat screen; type: functional
# How it was run: (§2)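 Chronic model: rats fed the high-fat, high-cholesterol diet for 14 days. In the second week, 50 mg/kg given daily by gavage in carboxymethylcellulose/Tween-20 aqueous vehicle. Plasma HDL and non-HDL cholesterol expressed as % change versus control. Body-weight gain monitored. ANOVA with Fisher's multiple range test, p<0.05.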
# Rattus norvegicus [5] = assay: The compound at a dose of 50 mg/kg is evaluated for percent change in Non-High Density Lipoprotein level in chronic cholesterol fed rat screen; type: functional; how it was run: as §2
# Rattus norvegicus [6] = assay: The compound at a dose of 50 mg/kg is evaluated for percent change in High Density Lipoprotein (HDl) level in chronic cholesterol fed rat screen; No change; type: functional, organism-based; design: dose 50 mg/kg; how it was run: as §2
# Rattus norvegicus [7] = assay: The compound at a dose of 50 mg/kg is evaluated for percent change in NON-High Density Lipoprotein level in chronic cholesterol fed rat screen; type: functional; how it was run: as §2
# Rattus norvegicus [8] = assay: The compound at a dose of 50 mg/kg is evaluated for percent change in High Density Lipoprotein (HDL) level in chronic cholesterol fed rat screen; type: functional; how it was run: as §2
# [9] = molecular target: T1, Sterol O-acyltransferase 1 (Rattus norvegicus, UniProt O70536); assay: In vitro inhibition of rat intestinal acyl coenzyme A:cholesterol acyltransferase using [1-14C]oleolyl-CoA
# T1 sequence (O70536 whole entry): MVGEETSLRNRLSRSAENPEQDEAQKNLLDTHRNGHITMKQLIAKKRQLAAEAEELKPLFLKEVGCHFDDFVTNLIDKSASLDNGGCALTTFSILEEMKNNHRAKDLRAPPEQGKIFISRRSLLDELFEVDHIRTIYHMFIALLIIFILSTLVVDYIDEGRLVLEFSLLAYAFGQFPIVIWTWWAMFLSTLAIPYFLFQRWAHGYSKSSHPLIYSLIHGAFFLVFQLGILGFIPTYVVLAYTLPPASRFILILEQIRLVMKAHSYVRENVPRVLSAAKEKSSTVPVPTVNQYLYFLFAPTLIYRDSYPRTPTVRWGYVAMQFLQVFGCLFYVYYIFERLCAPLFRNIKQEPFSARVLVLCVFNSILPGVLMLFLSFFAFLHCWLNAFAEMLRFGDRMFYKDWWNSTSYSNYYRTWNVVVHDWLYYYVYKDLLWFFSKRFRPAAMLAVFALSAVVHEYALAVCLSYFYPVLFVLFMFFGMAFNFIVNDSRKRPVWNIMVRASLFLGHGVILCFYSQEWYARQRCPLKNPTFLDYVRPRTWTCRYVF
SMILES,Change (Rattus norvegicus [1]),pIC50 [2],Change (Rattus norvegicus [3]) [%],further results
CC(C)c1cccc(C(C)C)c1NC(=O)NCC(NC(=O)c1ccccc1)c1ccccc1 (stereo not given),inactive,6.28,,
CCCCCCCCCCCCNC(CNC(=O)Nc1c(C(C)C)cccc1C(C)C)c1ccccc1 (racemic),,7.35,-45,Change (Rattus norvegicus [4]): 29%; Change (Rattus norvegicus [5]): 27%
CCCCCCC(=O)NCC(CNC(=O)Nc1c(C(C)C)cccc1C(C)C)c1ccccc1 (stereo not given),inactive,6.19,,
COC(=O)CCCCC(=O)NC(CNC(=O)Nc1c(C(C)C)cccc1C(C)C)c1ccccc1 (stereo not given),inactive,5.59,,
CC(C)c1cccc(C(C)C)c1NC(=O)NCC(NC(=O)c1c(Cl)cccc1Cl)c1ccccc1 (stereo not given),inactive,5.92,,
CCCCCCCCCCCC(=O)NCC(CNC(=O)Nc1c(C(C)C)cccc1C(C)C)c1ccccc1 (stereo not given),inactive,7.10,,
CCCCCCCCCCCCNCC(CNC(=O)Nc1c(C(C)C)cccc1C(C)C)c1ccccc1 (racemic),,6.96,-54,Change (Rattus norvegicus [6]): inactive
CC(C)c1cccc(C(C)C)c1NC(=O)NCC(NC(=O)CCCCCN)c1ccccc1 (stereo not given),inactive,< 5.30,,
CC(C)c1cccc(C(C)C)c1NC(=O)NCC(NC(=O)c1cccc[n+]1[O-])c1ccccc1 (stereo not given),,6.89,-44,Change (Rattus norvegicus [4]): 70%; Change (Rattus norvegicus [5]): -31%
CC(C)c1cccc(C(C)C)c1NC(=O)NCC(CNC(=O)c1ccccc1)c1ccccc1 (stereo not given),inactive,5.72,,
CC(=O)NC(CNC(=O)Nc1c(C(C)C)cccc1C(C)C)c1ccccc1 (stereo not given),inactive,5.60,,
CC(C)c1cccc(C(C)C)c1NC(=O)NCC(NC(=O)CCCCCN(C)C)c1ccccc1 (stereo not given),inactive,5.38,,
COCCCCCC(=O)NC(CNC(=O)Nc1c(C(C)C)cccc1C(C)C)c1ccccc1 (stereo not given),inactive,6.42,,
CCCCCCC(=O)NC(CNC(=O)Nc1c(C(C)C)cccc1C(C)C)c1ccccc1 (stereo not given),inactive,6.82,,
CCCCCCCCCCCCCCCC(=O)NC(CNC(=O)Nc1c(C(C)C)cccc1C(C)C)c1ccccc1 (stereo not given),inactive,7.09,,
"CC(C)c1cccc(C(C)C)c1NC(=O)NCC(NCc1ccccc1O)c1ccccc1 (single isomer, unassigned; (-))",,6.92,-50,Change (Rattus norvegicus [7]): 3%; Change (Rattus norvegicus [4]): 40%
CC(C)=CCCC(C)CC(=O)NC(CNC(=O)Nc1c(C(C)C)cccc1C(C)C)c1ccccc1 (stereo not given),inactive,6.40,,
CC(C)c1cccc(C(C)C)c1NC(=O)NCC1(c2ccc(N(C)C)cc2)CCCC1 [NEVANIMIBE],,,,Change (Rattus norvegicus [8]): 200%; Change (Rattus norvegicus [5]): -62%
CC(C)c1cccc(C(C)C)c1NC(=O)NCC1(c2ccccc2)CCCC1,,7.77,-38,Change (Rattus norvegicus [4]): -12%; Change (Rattus norvegicus [5]): -7%
CCCCCCCCCCCCCCCCNC(CNC(=O)Nc1c(C(C)C)cccc1C(C)C)c1ccccc1 (racemic),inactive,6.92,,
CCOC(=O)N1CCN(CCCCCC(=O)NC(CNC(=O)Nc2c(C(C)C)cccc2C(C)C)c2ccccc2)CC1 (stereo not given),inactive,5.55,,
CCCCCCCCCCCCCCCCCCNC(CNC(=O)Nc1c(C(C)C)cccc1C(C)C)c1ccccc1 (racemic),,6.64,-3,
"CC(C)c1cccc(C(C)C)c1NC(=O)NCC(NCc1ccc(CN(C)C)cc1)c1ccccc1 (single isomer, unassigned; (-))",,,-57,pIC50 [9]: 6.77
